Laboratory results reported in ChEMBL document CHEMBL3525942, “Disposition and metabolism of [14C]SB-649868, an orexin 1 and 2 receptor antagonist, in humans” (Drug Metab Dispos, 2011).

Columns and labels:
[1] = Drug level in human urine treated with [14C]SB-649868 at 30 mg, po single dose after 0 to 72 hrs by HPLC-MSn analysis; conditions: in vivo, 0-72 h
[2] = Drug level in human feces treated with [14C]SB-649868 at 30 mg, po single dose by HPLC-MSn analysis; conditions: in vivo
Plasma [3] = experiment: Drug level in human plasma assessed as radioactivity treated with [14C]SB-649868 at 30 mg, po single dose after 48 hrs by HPLC-MSn analysis; type: ADME, organism-based; parameters: dosed compound name [14C]SB-649868; conditions: in vivo
Summary of the method: (§1)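 Plasma taken 3, 12, 24 and 48 h after one oral 30 mg [14C] dose, extracted, and run on radio-HPLC: C8 column, 45 mM ammonium acetate pH 3.8 and acetonitrile gradient, 1 ml/min. Fractions collected into scintillant plates and counted 5 min. Extraction recovery measured; data corrected when recovery was <85%. Values are % of plasma radioactivity, BQL 1%; n=7 at 3 and 12 h.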

Plasma [4] = experiment: Drug level in human plasma assessed as radioactivity treated with [14C]SB-649868 at 30 mg, po single dose after 24 hrs by HPLC-MSn analysis; type: ADME, organism-based; parameters: dosed compound name [14C]SB-649868; conditions: in vivo
Summary of the method: as §1

Plasma [5] = experiment: Drug level in human plasma assessed as radioactivity treated with [14C]SB-649868 at 30 mg, po single dose after 12 hrs by HPLC-MSn analysis; type: ADME, organism-based; parameters: dosed compound name [14C]SB-649868; conditions: in vivo
Summary of the method: as §1

Plasma [6] = experiment: Drug level in human plasma assessed as radioactivity treated with [14C]SB-649868 at 30 mg, po single dose after 3 hrs by HPLC-MSn analysis; type: ADME, organism-based; parameters: dosed compound name [14C]SB-649868; conditions: in vivo
Summary of the method: as §1

SMILES: Cc1nc(C(=O)N[C@@H](CCCC(=O)O)CNC(=O)c2cccc3occc23)c(-c2ccc(F)cc2)s1
- Compound recovery [1]: Below quantification limit
- Compound recovery [2]: 1.1%

SMILES: Cc1nc(C(=O)N2CCCC[C@H]2CN2C(=O)c3cccc(O)c3CC2O)c(-c2ccc(F)cc2)s1 (stereo not given in full)
- Compound recovery (Plasma [3]): 15.1%
- Compound recovery (Plasma [4]): 19.3%
- Compound recovery [1]: 0.2%
- Compound recovery (Plasma [5]): 16.8%
- Compound recovery [2]: 2.6%
- Compound recovery (Plasma [6]): 6%

SMILES: Cc1nc(C(=O)N2CCCC[C@H]2CNC(=O)c2cccc(O)c2CC(=O)O)c(-c2ccc(F)cc2)s1
- Compound recovery (Plasma [3]): < 1
- Compound recovery (Plasma [4]): 4.2%
- Compound recovery [1]: 1.5%
- Compound recovery (Plasma [5]): 6.7%
- Compound recovery [2]: 10.3%
- Compound recovery (Plasma [6]): < 1

SMILES: Cc1nc(C(=O)N2CCCC[C@H]2CN)c(-c2ccc(F)cc2)s1
- Compound recovery (Plasma [3]): 3%
- Compound recovery (Plasma [4]): 1.9%
- Compound recovery [1]: 0.6%
- Compound recovery (Plasma [5]): 1%
- Compound recovery [2]: 1.5%
- Compound recovery (Plasma [6]): 1.3%
